Data as given in ChEMBL document CHEMBL1142682, “Design, synthesis, and biological evaluation of novel potent and selective alphavbeta3/alphavbeta5 integrin dual inhibitors with improved bioavailability. Selection of the molecular core” (J Med Chem, 2005).

Assays:
Integrin alpha-5/beta-1 = Integrin alpha-5/beta-1 (Homo sapiens, UniProt P05556+P08648); experiment: In vitro inhibition of human alpha5-beta1 integrin binding in ELISA; format: protein-complex assay
Outline: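 Human α5β1 coated at 3 µg/mL; blocking and binding at 30 °C. Biotinylated human fibronectin (1 µg/mL) with compounds 0.0001-20 µM, 2 h; NeutrAvidin-HRP 1 h 30 °C, OPD read at 492 nm. % inhibition vs buffer controls averaged over three determinations; IC50 by four-parameter fit.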

Integrin alpha-V/beta-3 = Integrin alpha-V/beta-3 (Homo sapiens, UniProt P05106+P06756); experiment: In vitro inhibition of human alphaV-beta3 integrin binding in ELISA; format: protein-complex assay
Integrin alpha-V/beta-3, sequence (P05106 27-788 limits assumed): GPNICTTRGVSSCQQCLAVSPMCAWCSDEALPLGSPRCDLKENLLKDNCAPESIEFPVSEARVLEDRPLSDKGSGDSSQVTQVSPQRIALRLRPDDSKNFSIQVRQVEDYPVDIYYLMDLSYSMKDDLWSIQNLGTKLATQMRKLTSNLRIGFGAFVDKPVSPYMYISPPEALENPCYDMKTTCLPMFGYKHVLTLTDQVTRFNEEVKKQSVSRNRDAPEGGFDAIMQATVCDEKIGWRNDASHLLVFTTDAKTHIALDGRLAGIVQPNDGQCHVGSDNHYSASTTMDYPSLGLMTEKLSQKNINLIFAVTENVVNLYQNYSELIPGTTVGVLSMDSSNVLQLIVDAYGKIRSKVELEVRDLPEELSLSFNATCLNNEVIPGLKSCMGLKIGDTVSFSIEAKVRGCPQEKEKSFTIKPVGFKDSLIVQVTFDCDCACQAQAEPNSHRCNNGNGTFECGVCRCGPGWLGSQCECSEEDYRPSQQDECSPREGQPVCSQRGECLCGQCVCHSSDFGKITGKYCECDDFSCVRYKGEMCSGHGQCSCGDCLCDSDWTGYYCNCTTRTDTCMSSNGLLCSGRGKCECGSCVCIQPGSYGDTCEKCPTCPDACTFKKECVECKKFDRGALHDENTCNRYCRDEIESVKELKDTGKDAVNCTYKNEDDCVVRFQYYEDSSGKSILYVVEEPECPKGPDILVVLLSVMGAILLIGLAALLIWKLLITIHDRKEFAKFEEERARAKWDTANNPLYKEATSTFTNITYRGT
Integrin alpha-V/beta-3, sequence (P06756 31-889 limits assumed): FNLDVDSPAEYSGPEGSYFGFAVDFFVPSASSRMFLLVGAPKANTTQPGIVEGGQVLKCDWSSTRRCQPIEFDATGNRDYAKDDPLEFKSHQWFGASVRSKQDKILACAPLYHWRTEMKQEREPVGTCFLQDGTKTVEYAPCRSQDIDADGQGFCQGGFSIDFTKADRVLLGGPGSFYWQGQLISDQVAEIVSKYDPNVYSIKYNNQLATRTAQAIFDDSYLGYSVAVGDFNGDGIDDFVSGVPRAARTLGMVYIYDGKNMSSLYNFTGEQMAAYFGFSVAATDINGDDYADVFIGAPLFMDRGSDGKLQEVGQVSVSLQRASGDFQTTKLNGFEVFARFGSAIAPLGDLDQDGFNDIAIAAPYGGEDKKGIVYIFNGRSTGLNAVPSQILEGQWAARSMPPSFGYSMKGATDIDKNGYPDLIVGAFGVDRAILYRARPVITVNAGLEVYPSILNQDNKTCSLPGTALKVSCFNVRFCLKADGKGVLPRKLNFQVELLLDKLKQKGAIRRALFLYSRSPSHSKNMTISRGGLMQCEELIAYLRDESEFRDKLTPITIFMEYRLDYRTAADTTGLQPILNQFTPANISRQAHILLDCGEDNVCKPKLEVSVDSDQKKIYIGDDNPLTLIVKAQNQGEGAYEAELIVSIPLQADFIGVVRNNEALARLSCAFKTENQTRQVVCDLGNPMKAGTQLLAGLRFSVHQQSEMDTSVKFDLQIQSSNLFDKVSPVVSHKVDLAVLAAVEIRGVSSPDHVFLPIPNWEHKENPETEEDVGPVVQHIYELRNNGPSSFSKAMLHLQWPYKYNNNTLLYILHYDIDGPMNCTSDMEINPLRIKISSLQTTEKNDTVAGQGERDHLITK
Integrin alpha-V/beta-3, sequence (P06756 891-1048 limits assumed): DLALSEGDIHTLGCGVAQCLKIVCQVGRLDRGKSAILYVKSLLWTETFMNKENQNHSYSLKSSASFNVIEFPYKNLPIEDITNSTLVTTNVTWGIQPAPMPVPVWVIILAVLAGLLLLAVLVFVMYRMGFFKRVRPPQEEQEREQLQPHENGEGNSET
Outline: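 Plate-coated human αvβ3 (0.4 µg/mL) in Tris buffer with Ca, Mg, Mn; compounds 0.0001-20.0 µM with biotinylated human vitronectin (1 µg/mL), 2 h, room temperature throughout. NeutrAvidin-HRP detection, OPD read at 492 nm; % inhibition vs buffer controls from triplicate determinations, IC50 by four-parameter fit.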

Integrin alpha-V/beta-5 = Integrin alpha-V/beta-5 (Homo sapiens, UniProt P06756+P18084); experiment: In vitro inhibition of human alphaV-beta5 integrin binding in ELISA; format: protein-complex assay
Outline: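 Human αvβ5 coated at 1 µg/mL in Tris buffer with Ca, Mg, Mn; biotinylated human vitronectin (1 µg/mL) plus compounds (0.0001-20 µM) incubated 2 h, all at room temperature. NeutrAvidin-HRP, OPD development, absorbance 492 nm; IC50 from four-parameter fit of triplicate % inhibition relative to buffer controls.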

[1] = molecular target: Integrin alpha-IIb/beta-3 (Homo sapiens, UniProt P05106+P08514); experiment: In vitro inhibition of human alphaIIb betaIIIa integrin binding in ELISA; format: protein-complex assay
Integrin alpha-IIb/beta-3, sequence (P05106 27-788 limits assumed): as the sequence (P05106 27-788 limits assumed) above
Integrin alpha-IIb/beta-3, sequence (P08514 32-887 limits assumed): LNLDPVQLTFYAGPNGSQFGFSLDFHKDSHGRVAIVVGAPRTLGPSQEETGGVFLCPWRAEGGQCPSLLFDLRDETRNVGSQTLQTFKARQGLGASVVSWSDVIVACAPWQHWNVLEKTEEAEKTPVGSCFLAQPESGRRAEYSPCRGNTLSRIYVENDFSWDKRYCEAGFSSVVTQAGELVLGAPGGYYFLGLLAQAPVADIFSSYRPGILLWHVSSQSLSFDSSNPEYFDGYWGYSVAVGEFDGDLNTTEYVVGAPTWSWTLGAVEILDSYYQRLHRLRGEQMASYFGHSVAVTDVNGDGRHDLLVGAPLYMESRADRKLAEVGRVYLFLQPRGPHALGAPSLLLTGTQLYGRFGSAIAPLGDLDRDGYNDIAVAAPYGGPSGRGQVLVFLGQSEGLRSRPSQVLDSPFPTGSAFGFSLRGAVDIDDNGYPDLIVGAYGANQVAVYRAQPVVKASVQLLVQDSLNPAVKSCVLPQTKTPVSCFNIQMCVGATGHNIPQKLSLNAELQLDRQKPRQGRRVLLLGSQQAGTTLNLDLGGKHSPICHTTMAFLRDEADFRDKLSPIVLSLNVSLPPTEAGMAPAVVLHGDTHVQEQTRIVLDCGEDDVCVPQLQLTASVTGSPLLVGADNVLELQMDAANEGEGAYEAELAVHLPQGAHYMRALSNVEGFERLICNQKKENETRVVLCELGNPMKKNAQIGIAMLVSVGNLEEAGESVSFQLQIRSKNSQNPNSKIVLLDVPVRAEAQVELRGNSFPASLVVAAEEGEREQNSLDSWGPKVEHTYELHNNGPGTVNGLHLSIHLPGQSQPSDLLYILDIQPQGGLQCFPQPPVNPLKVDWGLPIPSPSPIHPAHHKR
Integrin alpha-IIb/beta-3, sequence (P08514 891-1039 limits assumed): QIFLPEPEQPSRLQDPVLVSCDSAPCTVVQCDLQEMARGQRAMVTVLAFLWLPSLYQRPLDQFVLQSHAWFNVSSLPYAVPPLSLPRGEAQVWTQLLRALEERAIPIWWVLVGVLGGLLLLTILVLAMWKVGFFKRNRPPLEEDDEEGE
Outline: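 Immobilized human fibrinogen (10 µg/mL coat, overnight 4 °C, Tris/Ca buffer pH 7.5) bound by human GPIIbIIIa (40 µg/mL) with compounds 0.027-20.0 µM, 1 h 37 °C; bound receptor detected with anti-GPIIbIIIa mAb then HRP anti-mouse IgG, OPD development, A492. % inhibition vs buffer controls, mean of three determinations; IC50 by four-parameter fit.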

Caco-2 = experiment: In vitro CACO-2 cell permeability potency was determined; format: functional, cell-based; details: Homo sapiens
[2] = Area under curve for the compound was determined at infinity in mouse upon 50 mpk peroral administration; format: ADME; details: in vivo, po, 50 mg/kg
[3] = Area under curve for the compound was determined at infinity in mouse upon 5 mpk intravenous administration; format: ADME; details: in vivo, 5 mg/kg
[4] = Extension in area under curve for the compound was determined in mouse upon 50 mpk peroral administration; format: ADME; details: in vivo, po, 50 mg/kg
[5] = Extension in area under curve for the compound was determined in mouse upon 5 mpk intravenous administration; format: ADME; details: in vivo, 5 mg/kg
[6] = Half life in mouse upon 50 mpk peroral administration; format: ADME, organism-based; details: in vivo, po, 50 mg/kg
[7] = Half life in mouse upon 5 mpk intravenous administration; format: ADME, organism-based; details: in vivo, 5 mg/kg
[8] = Mean residence time for the compound was determined in mouse upon 5 mpk intravenous administration; format: ADME, organism-based; details: in vivo, 5 mg/kg
[9] = Maximum time required to reach maximum plasma concentration in mouse upon 50 mpk peroral administration (n=3); Range = 0.25-0.50 hr; format: ADME, organism-based; details: po, 50 mg/kg
[10] = Apparent volume of distribution during the terminal phase was determined in mouse upon 5 mpk intravenous administration; format: ADME, organism-based; details: in vivo, 5 mg/kg, read-out: Vz
[11] = Maximum clearance in mouse upon 5 mpk intravenous administration; format: ADME, organism-based; details: in vivo, 5 mg/kg
[12] = Oral bioavailability in mouse (dose 50 mg/kg); format: ADME, organism-based; details: in vivo
[13] = Maximum concentration in mouse plasma upon 50 mpk peroral administration (n=3); format: ADME, organism-based; parameters: dose 50 mpk, route oral; details: po, 50 mg/kg

Integrin alpha-5/beta-1, sequence (P05556 21-798 limits assumed): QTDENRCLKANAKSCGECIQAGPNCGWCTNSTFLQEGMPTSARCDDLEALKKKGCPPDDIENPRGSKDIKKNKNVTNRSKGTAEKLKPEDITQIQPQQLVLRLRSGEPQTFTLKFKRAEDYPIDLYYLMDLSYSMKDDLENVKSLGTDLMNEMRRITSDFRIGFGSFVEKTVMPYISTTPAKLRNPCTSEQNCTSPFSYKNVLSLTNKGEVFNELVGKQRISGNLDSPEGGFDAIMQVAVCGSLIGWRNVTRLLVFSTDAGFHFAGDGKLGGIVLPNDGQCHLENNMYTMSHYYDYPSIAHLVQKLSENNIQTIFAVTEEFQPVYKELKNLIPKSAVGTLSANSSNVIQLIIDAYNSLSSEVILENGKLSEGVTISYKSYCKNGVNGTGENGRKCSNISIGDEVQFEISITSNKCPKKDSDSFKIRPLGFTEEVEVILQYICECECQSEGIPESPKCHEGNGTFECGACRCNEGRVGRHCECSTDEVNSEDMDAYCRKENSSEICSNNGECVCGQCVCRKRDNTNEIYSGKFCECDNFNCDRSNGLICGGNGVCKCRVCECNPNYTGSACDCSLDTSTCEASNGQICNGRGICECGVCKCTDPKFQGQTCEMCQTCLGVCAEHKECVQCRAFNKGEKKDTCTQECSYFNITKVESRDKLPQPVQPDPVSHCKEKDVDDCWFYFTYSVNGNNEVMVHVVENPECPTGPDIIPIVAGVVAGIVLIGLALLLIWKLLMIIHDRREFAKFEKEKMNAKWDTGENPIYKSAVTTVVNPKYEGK
Integrin alpha-5/beta-1, sequence (P08648 42-894 limits assumed): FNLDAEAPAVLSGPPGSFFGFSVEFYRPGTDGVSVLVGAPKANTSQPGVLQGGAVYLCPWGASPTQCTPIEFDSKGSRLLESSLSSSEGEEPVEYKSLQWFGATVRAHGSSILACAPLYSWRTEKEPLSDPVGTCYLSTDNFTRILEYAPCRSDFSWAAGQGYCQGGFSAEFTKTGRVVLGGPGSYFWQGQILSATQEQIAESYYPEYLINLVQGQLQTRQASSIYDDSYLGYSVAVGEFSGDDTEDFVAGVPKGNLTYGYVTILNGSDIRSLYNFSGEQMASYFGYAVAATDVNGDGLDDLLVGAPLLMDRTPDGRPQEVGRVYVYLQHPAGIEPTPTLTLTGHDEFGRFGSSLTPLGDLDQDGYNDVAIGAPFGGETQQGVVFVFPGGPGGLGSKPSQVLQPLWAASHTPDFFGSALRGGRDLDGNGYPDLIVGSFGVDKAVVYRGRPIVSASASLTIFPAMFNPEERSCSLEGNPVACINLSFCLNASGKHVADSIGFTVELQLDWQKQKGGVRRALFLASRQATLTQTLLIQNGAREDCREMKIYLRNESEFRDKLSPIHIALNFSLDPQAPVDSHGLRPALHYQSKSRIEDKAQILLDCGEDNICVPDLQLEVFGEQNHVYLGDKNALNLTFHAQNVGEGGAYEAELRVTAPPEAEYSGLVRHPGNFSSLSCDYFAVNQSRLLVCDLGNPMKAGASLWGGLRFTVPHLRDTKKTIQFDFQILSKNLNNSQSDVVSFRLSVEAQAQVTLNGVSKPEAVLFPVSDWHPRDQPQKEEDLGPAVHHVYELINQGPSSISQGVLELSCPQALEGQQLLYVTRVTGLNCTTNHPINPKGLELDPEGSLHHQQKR
Integrin alpha-5/beta-1, sequence (P08648 895-1049 limits assumed): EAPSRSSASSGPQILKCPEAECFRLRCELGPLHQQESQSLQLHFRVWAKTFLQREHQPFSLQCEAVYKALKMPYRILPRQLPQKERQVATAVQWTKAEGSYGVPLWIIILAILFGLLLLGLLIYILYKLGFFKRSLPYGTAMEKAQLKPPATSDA

Structure (SMILES)	IC50 (Integrin alpha-5/beta-1)	IC50 (Integrin alpha-V/beta-3)	IC50 (Integrin alpha-V/beta-5)	IC50 [1]	Permeability (Caco-2)	AUC inf [2]	AUC inf [3]	Ext AUC [4]	Ext AUC [5]	half-life [6]	half-life [7]	MRT [8]	Tmax [9]	Vd [10]	clearance [11]	bioavailability [12]	Cmax [13]
O=C(O)CCn1ccc2cc(OCCCNc3ccccn3)ccc21	> 20000 nM	470 nM	2.5 nM	> 20000 nM	6e-06 AB cm/s	–	–	–	–	–	–	–	–	–	–	–	–
CNc1cccc(CCOc2ccc3c(CCC(=O)O)coc3c2)n1	> 20000 nM	33 nM	420 nM	> 20000 nM	1.7e-05 AB cm/s	14600 ng·h/mL	1280 ng·h/mL	1%	2%	115 min	5.4 min	6.6 min	30 min	0.5 L/kg	65.1 mL/min/kg	114%	16200 ng/mL
CNc1cccc(CCOc2ccc3c(CCC(=O)O)csc3c2)n1	7800 nM	30 nM	140 nM	> 20000 nM	1.6e-05 AB cm/s	36700 ng·h/mL	5040 ng·h/mL	5%	1%	140 min	44.4 min	33.6 min	30 min	1.05 L/kg	16.5 mL/min/kg	73%	27500 ng/mL
CNc1cccc(CCOc2ccc3c(ccn3CCC(=O)O)c2)n1	15000 nM	49 nM	210 nM	> 20000 nM	6e-06 AB cm/s	64000 ng·h/mL	7100 ng·h/mL	7%	3%	143 min	93.6 min	103 min	30 min	1.58 L/kg	11.7 mL/min/kg	90%	38300 ng/mL
